The test system of one data set is MRC5 SV40 cells. Nature of the data set: Native IdU assay, nascent ssDNA. The format is cell-based, human. To be noted: 2 mM HU, short treatment.
The next data set concerns MRC5SV40 fibroblasts. Nature of the data set: Neutral comet assay, HU-induced DSBs. It is filed as cell-based, human. To be noted: HU 24 h, inhibitor 30 min before HU.
Data set [1] relates to association of RAD52 with parental ssDNA. The data set is described as follows: In situ proximity ligation assay. The format is cell-based. The note with it: after HU treatment. The gist of the method: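 Parental DNA was labelled with 50 μM IdU for 20 h, then 2 h in fresh DMEM before treatment. Cells were Triton-permeabilised (0.5%, 10 min, 4°C), fixed in 3% formaldehyde/2% sucrose and blocked in 3% BSA. Probes: rabbit anti-RAD52 (1:150) plus mouse anti-IdU (1:10), then PLA probes, each 1 h at 37°C. Ligation and rolling-circle amplification used a TRITC oligo. Single-antibody controls were included; spots per cell given as mean ± SE.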

For the next data set, the target named is T1, RAD52–ssDNA interaction (Homo sapiens, UniProt P43351).
T1 sequence (P43351 1-418): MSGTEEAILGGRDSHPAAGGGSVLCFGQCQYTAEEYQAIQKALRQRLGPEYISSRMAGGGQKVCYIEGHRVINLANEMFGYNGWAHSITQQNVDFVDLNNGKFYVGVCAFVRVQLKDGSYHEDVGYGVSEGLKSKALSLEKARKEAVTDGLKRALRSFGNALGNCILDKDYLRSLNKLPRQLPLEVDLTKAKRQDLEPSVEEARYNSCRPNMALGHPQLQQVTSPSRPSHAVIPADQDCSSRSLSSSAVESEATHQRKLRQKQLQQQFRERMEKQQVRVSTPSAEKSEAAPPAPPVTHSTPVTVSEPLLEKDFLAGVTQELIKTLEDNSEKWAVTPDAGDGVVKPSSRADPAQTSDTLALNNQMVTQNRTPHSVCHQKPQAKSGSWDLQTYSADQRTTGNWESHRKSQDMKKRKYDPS
The note with it: cited from earlier work.

The subject of the next data set is BRCA2-depleted cells. The note with it: cited from earlier work.
The next data set addresses RPA–ssDNA interaction (Homo sapiens, UniProt P27694). To be noted: cited from earlier work.
For data set [2], the system named is complemented cell line (HA). To be noted: cited from earlier work.
The next data set concerns EUFA423F. The note with it: cited from earlier work.
The data set “mass photometry” concerns the molecule itself. The data set is described as follows: mass photometry.

RPA–ssDNA interaction, sequence (P27694 whole entry): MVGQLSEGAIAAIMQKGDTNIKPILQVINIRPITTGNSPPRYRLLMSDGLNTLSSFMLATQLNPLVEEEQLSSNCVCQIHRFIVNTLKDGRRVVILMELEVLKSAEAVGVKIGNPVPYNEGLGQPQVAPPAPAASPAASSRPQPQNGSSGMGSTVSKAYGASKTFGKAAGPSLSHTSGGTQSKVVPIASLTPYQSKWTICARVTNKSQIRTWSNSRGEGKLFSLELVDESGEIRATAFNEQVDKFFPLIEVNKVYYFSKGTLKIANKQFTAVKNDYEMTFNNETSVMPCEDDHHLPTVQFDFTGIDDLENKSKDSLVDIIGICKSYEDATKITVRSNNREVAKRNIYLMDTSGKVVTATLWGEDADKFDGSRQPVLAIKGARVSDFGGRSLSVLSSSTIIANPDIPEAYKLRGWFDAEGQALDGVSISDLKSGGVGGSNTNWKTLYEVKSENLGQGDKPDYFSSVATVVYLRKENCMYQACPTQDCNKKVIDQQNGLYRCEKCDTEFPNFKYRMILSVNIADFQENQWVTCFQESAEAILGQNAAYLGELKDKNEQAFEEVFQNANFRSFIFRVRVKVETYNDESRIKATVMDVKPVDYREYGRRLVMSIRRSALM
RPA–ssDNA interaction, sequence (P15927 whole entry partner): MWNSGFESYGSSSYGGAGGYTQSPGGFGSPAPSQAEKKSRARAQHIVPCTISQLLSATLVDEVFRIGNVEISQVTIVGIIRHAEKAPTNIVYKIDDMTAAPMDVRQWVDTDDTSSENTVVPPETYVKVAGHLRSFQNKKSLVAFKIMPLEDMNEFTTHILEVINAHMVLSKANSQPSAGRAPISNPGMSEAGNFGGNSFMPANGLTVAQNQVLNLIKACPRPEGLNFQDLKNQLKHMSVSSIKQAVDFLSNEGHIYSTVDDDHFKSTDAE
RPA–ssDNA interaction, sequence (P35244 whole entry partner): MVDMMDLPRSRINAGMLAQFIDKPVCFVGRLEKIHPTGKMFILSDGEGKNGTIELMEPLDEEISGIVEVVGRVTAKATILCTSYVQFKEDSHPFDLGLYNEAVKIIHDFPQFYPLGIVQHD

For `Oc1cc(O)c2c(c1)O[C@H](c1cc(O)c(O)c(O)c1)[C@H](O)C2` [EGC, epigallocatechin], in the data set on MRC5 SV40 cells, the “Exposure of nascent ssDNA (native anti-IdU IF)” value was “significantly increased the level of ssDNA”. Moreover, in the data set on MRC5SV40 fibroblasts, the “DSBs formation (tail moment) in HU-treated cells” value is reported as “significantly reduced”. Further, the “Association of RAD52 with parental ssDNA (PLA spots per cell)” value in data set [1] is on record as “supressed”. Further, at RAD52–ssDNA interaction, the “Competition with ssDNA binding to RAD52” value is given as “competed with ssDNA binding to RAD52” and the “Specificity for RAD52” value is “highly specific to RAD52”. Also, the “Toxicity to BRCA2-depleted cells” value in the data set on BRCA2-depleted cells is “selectively toxic”.
For `O=C(O[C@@H]1Cc2c(O)cc(O)cc2O[C@@H]1c1cc(O)c(O)c(O)c1)c1cc(O)c(O)c(O)c1` [EGCG, epigallocatechin gallate], the “Effect on ssDNA binding to RPA” value on RPA–ssDNA interaction is recorded as “also inhibited the RPA–ssDNA interaction”.
For the molecule `CO[C@@]12[C@H](COC(N)=O)C3=C(C(=O)C(C)=C(N)C3=O)N1C[C@@H]1N[C@@H]12` [mitomycin C], in data set [2], the “Sensitivity of complemented cell line (HA)” value was “resistant”.
As to `C[C@]1(c2nc3c(C(N)=O)cccc3[nH]2)CCCN1` [veliparib], the “Sensitivity of EUFA423F cells” value with EUFA423F is reported as “sensitive”. Also, the “Sensitivity of complemented cell line (HA)” value in [2] was “resistant”.

B1: 6xHis-tagged human RAD52 (wild type) (natural protein)
chain: MSGTEEAILGGRDSHPAAGGGSVLCFGQCQYTAEEYQAIQKALRQRLGPEYISSRMAGGGQKVCYIEGHRVINLANEMFGYNGWAHSITQQNVDFVDLNNGKFYVGVCAFVRVQLKDGSYHEDVGYGVSEGLKSKALSLEKARKEAVTDGLKRALRSFGNALGNCILDKDYLRSLNKLPRQLPLEVDLTKAKRQDLEPSVEEARYNSCRPNMALGHPQLQQVTSPSRPSHAVIPADQDCSSRSLSSSAVESEATHQRKLRQKQLQQQFRERMEKQQVRVSTPSAEKSEAAPPAPPVTHSTPVTVSEPLLEKDFLAGVTQELIKTLEDNSEKWAVTPDAGDGVVKPSSRADPAQTSDTLALNNQMVTQNRTPHSVCHQKPQAKSGSWDLQTYSADQRTTGNWESHRKSQDMKKRKYDPS
In general, stoichiometry N refers to the number of molecules, sites or subunits per partner or assembly. For the molecule B1, the “stoichiometry N” value in the data set “mass photometry” was found to be 10.

(Values after paper PMC10150327 (NAR Cancer, 2023).)
